The values that follow come from ChEMBL document CHEMBL3351863, “Optimization of 2-phenyl-pyrimidine-4-carboxamides towards potent, orally bioavailable and selective P2Y(12) antagonists for inhibition of platelet aggregation” (Bioorg Med Chem Lett, 2014).

Each structure is given as a SMILES string. Where only a bound is given, the exact number is not on record here.

Data set [1] relates to Platelet. The data set is described as follows: Inhibition of ADP-induced platelet aggregation in human platelet rich plasma assessed as remaining activity at 500 nM by in-vitro light transmission aggregometry assay. The data set is classed as functional. The method, boiled down:
(§1)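 Light transmission aggregometry in human platelet-rich plasma; compound incubated, aggregation triggered with 3 µM ADP; remaining activity (RA) recorded at a single compound level (1000, 500 or 100 nM).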

The test system of data set [2] is Platelet. The experiment in a line: Inhibition of ADP-induced platelet aggregation in human platelet rich plasma by in-vitro light transmission aggregometry assay. Format: functional. The essentials:
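Human platelet-rich plasma incubated with compound, aggregation induced by 3 µM ADP and read by light transmission aggregometry; IC₅₀ derived from concentration–response curve.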

Data set [3] has as its target T1, Cytochrome P450 3A4 (Homo sapiens, UniProt P08684). The data set is described as follows: Inhibition of CYP3A4 in human liver microsomes assessed as reduction in testosterone 6beta-hydroxylation. The data set is classed as ADME.
In data set [4] the target is Voltage-gated inwardly rectifying potassium channel KCNH2 (Homo sapiens, UniProt Q12809). The data set is described as follows: Inhibition of human ERG expressed in HEK cells by patch-clamp assay. The following applies: hek293. The data set is classed as cell-based. Background: The patch-clamp technique gives a direct electrical read-out from membranes.
Chain of Voltage-gated inwardly rectifying potassium channel KCNH2 (Q12809 whole entry): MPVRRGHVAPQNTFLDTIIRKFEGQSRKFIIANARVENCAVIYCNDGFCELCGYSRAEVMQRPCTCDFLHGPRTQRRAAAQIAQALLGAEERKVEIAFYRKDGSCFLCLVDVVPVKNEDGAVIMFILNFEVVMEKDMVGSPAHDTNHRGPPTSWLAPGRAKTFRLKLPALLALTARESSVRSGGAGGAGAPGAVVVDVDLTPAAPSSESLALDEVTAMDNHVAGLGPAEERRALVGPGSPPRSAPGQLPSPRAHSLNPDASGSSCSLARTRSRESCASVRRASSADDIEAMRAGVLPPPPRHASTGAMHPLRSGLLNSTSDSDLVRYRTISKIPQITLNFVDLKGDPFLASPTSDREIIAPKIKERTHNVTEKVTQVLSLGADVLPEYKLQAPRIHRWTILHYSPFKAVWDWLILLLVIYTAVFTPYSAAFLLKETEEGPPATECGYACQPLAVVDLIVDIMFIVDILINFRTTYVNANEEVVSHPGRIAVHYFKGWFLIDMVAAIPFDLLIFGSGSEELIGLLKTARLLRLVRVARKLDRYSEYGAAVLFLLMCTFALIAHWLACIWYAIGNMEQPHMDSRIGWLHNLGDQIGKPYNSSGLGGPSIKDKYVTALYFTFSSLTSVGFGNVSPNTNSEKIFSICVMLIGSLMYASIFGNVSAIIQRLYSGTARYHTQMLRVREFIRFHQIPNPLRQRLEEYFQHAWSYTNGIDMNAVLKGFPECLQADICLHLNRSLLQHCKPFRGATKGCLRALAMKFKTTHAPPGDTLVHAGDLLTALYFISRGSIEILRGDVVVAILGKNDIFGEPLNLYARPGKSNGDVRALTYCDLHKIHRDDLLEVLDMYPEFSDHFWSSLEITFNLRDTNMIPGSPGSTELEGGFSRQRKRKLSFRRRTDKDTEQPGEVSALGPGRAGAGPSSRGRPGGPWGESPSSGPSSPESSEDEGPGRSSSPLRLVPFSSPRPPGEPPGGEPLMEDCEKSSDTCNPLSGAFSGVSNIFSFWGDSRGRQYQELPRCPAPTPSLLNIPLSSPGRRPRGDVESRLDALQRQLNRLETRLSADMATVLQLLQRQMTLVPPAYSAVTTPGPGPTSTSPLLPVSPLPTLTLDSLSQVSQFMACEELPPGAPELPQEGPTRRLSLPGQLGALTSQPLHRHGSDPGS
Data set [5] can be described thus: Solubility in neutral pH. Format: physicochemical.
Data set [6] relates to Liver microsome. The experiment in a line: Metabolic stability assay in human liver microsomes assessed as parent drug disappearance at 1 uM after 20 mins by HPLC and mass spectrometry method. The data set is classed as ADME. (In general: Liver microsomes are a subcellular fraction often used to study metabolism.)
A short description of data set [7]: Solubility in basic pH. Format: physicochemical.
In data set [8] the test system is Liver microsome. The data set is described as follows: Metabolic stability assay in rat liver microsomes assessed as parent drug disappearance at 1 uM after 20 mins by HPLC and mass spectrometry method. Format: ADME.
Data set [9] concerns the target T1, Cytochrome P450 3A4. The experiment in a line: Inhibition of CYP3A4 in human liver microsomes assessed as reduction in midazolam 1'-hydroxylation. The data set is classed as ADME.
In data set [10] the test system is Platelet. The data set is described as follows: Inhibition of ADP-induced platelet aggregation in human platelet rich plasma assessed as remaining activity at 1000 nM by in-vitro light transmission aggregometry assay. The data set is classed as functional. The method, boiled down: as §1
In another data set the target is Cytochrome P450 2C9 (Homo sapiens, UniProt P11712). The experiment in a line: Inhibition of CYP2C9 in human liver microsomes assessed as reduction in diclofenac 4'-hydroxylation. The data set is classed as ADME.
Chain of Cytochrome P450 2C9 (P11712 whole entry): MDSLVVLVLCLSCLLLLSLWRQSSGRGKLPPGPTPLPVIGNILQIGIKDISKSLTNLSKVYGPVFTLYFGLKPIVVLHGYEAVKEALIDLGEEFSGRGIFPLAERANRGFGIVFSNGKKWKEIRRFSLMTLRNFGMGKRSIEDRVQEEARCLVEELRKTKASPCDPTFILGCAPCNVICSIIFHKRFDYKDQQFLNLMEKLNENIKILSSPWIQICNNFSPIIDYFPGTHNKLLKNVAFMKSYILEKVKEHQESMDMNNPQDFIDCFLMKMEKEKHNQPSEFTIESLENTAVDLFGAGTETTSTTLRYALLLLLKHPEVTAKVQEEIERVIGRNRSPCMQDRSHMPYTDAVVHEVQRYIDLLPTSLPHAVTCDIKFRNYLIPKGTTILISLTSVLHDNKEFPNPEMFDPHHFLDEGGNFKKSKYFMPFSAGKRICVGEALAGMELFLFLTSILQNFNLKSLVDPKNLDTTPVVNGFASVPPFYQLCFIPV
Another data set has as its target P2Y purinoceptor 12 (Homo sapiens, UniProt Q9H244). The data set is described as follows: Displacement of [3H]-2-methyl-thio-adenosine 5'-diphosphate from human recombinant P2Y12 expressed in CHO cell membranes by scintillation counting method. The method, boiled down: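 CHO cells expressing recombinant P2Y₁₂ receptors, incubated with tritium-labeled 2-methyl-thio-adenosine 5'-diphosphate plus test compound; IC₅₀ from displacement curves, each point in triplicate; reference compound run with every compound set, and set re-analyzed if its IC₅₀ fell outside pre-set 95% confidence interval.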

The next data set has as its target Cytochrome P450 2D6 (Homo sapiens, UniProt P10635). The data set is described as follows: Inhibition of CYP2D6 in human liver microsomes assessed as reduction in dextromethorphan-O demethylation. The data set is classed as ADME.
Data set [11] in a line: Potency shift, ratio of IC50 for inhibition of ADP-induced platelet aggregation in human platelet rich plasma to IC50 for displacement of [3H]-2-methyl-thio-adenosine 5'-diphosphate from human recombinant P2Y12 expressed in CHO cell membranes. (Loss of bound radioactivity is the signal in a displacement assay; it reports binding, not function.)
A short description of data set [12]: Protein binding in human plasma. Conditions: read-out: PPB (converted); call rule not given here. Format: ADME, cell-free.
The test system of data set [13] is Platelet. The experiment in a line: Inhibition of ADP-induced platelet aggregation in human platelet rich plasma assessed as remaining activity at 100 nM by in-vitro light transmission aggregometry assay. The data set is classed as functional. The essentials:
as §1

A word on the IC50: it is the concentration that inhibits the measured activity by half.

Chain of Cytochrome P450 2D6 (P10635 whole entry): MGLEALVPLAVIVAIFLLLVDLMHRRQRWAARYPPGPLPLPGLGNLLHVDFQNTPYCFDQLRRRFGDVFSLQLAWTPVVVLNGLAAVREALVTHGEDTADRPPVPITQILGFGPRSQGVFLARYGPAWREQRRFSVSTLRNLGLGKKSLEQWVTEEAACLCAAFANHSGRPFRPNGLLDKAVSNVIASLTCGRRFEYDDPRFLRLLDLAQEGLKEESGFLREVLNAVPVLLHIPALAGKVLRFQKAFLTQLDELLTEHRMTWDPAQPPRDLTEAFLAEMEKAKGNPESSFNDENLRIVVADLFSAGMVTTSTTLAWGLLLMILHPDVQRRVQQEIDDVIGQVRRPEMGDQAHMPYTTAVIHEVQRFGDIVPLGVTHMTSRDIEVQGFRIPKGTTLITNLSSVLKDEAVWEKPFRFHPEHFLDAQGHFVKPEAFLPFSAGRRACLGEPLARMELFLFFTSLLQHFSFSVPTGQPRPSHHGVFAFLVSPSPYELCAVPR
T1 sequence (P08684 whole entry): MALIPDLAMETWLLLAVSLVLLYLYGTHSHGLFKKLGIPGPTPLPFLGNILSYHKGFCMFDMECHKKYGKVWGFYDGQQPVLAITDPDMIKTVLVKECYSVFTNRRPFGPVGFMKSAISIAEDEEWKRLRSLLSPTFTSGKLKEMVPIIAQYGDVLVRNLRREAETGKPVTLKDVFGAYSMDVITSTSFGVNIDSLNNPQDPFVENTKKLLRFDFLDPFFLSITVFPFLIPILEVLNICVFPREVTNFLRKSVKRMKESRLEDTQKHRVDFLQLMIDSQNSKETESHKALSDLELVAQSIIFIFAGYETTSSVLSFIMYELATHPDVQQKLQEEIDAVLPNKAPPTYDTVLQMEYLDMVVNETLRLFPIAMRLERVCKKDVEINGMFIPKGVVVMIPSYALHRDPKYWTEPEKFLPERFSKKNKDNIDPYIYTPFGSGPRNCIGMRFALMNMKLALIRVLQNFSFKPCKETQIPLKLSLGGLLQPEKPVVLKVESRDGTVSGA
Chain of P2Y purinoceptor 12 (Q9H244 whole entry): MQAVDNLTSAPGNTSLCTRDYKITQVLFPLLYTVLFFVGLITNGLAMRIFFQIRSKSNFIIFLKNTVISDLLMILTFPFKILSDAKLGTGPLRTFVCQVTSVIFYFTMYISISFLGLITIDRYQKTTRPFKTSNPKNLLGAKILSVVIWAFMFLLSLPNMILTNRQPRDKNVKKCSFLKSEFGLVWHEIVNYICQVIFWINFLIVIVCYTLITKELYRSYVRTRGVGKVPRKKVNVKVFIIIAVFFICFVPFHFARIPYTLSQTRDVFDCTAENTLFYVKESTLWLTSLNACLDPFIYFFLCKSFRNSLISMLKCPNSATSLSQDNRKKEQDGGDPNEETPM

On to `CCOC(=O)N1CCN(C(=O)[C@H](CCC(=O)O)NC(=O)c2cc(C(C)(C)C)nc(-c3ccccc3)n2)CC1`, for which the Activity is over 60% in the data set with Platelet [1] and over 30% in the data set with Platelet [10]. Besides, the concentration for half-maximal inhibition (IC50) in the data set with Platelet [2] (Homo sapiens, Platelet, Plasma) is 2050 nM; at P2Y purinoceptor 12, 36 nM. The “inhibition (INH)” value (at Cytochrome P450 3A4 [3]; in data set [4]; at Cytochrome P450 3A4 [9]; on Cytochrome P450 2C9; on Cytochrome P450 2D6) was “Not Active” in each case. The solubility entry in data set [5] and in data set [7] was “soluble” throughout. In addition, the Stability entry in the data set with Liver microsome [6] and with Liver microsome [8] was “Stable” throughout. Further, in data set [11], the “Ratio IC50” value is listed as 57.

With `CCOC(=O)N1CCN(C(=O)[C@H](CCC(=O)O)NC(=O)c2cc(N[C@@H]3CCOC3)nc(-c3ccccc3)n2)CC1`, the Activity with Platelet [1] is on record as under 30%; in the data set with Platelet [13], under 70%. Further, the IC50 in the data set on Platelet [2] (Homo sapiens, Platelet, Plasma) is 58 nM; on P2Y purinoceptor 12 it was 25 nM. The fraction unbound in data set [12] was 0.085. Moreover, the “inhibition (INH)” value (at Cytochrome P450 3A4 [3]; in data set [4]; on Cytochrome P450 3A4 [9]; at Cytochrome P450 2C9; on Cytochrome P450 2D6) was “Not Active” throughout. Further, the solubility entry in data set [5] and in [7] was “soluble” in each case. In addition, the Stability result in the data set on Liver microsome [6] and in the data set on Liver microsome [8] was “Stable” throughout. Moreover, in [11], the “Ratio IC50” value turned out to be 2.3.

Turning to `CCCCc1cc(C(=O)N[C@@H](CCC(=O)O)C(=O)N2CCN(C(=O)OCC)CC2)nc(-c2ccccc2)n1`, the Activity with Platelet [1] is over 60%; in the data set with Platelet [10] it was over 30%. Besides, inhibition in the data set on Platelet [2] (Homo sapiens, Platelet, Plasma) was half-maximal at 1930 nM (IC50). Also, the fraction unbound in [12] is 0.007. Moreover, the “inhibition (INH)” value (on Cytochrome P450 3A4 [3]; in data set [4]; at Cytochrome P450 3A4 [9]; at Cytochrome P450 2C9; at Cytochrome P450 2D6) was “Not Active” in each case. Moreover, the solubility entry in data set [5] and in data set [7] was “soluble” each time. The Stability entry in the data set on Liver microsome [6] and in the data set on Liver microsome [8] was “Stable” each time. The “Ratio IC50” value in [11] is given as 20.

For `CCOC(=O)N1CCN(C(=O)[C@H](CCC(=O)O)NC(=O)c2cc(CCCO)nc(-c3ccccc3)n2)CC1`, the Activity is given as under 30% in the data set with Platelet [1] and under 70% in the data set with Platelet [13]. For the same compound, the IC50 in the data set on Platelet [2] (Homo sapiens, Platelet, Plasma) stood at 264 nM; at P2Y purinoceptor 12, 218 nM. Moreover, the fraction unbound in data set [12] was 0.128. The “inhibition (INH)” value (at Cytochrome P450 3A4 [3]; in [4]; on Cytochrome P450 3A4 [9]; on Cytochrome P450 2C9; on Cytochrome P450 2D6) was “Not Active” in each case. Moreover, the solubility entry in data set [5] and in data set [7] was “soluble” throughout. In addition, the Stability entry in the data set with Liver microsome [6] and in the data set on Liver microsome [8] was “Stable” throughout. Further, the “Ratio IC50” value in [11] is 1.2.

In the case of `CCOC(=O)N1CCN(C(=O)[C@H](CCC(=O)O)NC(=O)c2cc(C(C)C)nc(-c3ccccc3)n2)CC1`, the Activity with Platelet [1] is reported as over 60%; in the data set with Platelet [10] it was over 30%. For the same compound, the IC50 in the data set with Platelet [2] (Homo sapiens, Platelet, Plasma) was 1140 nM; on P2Y purinoceptor 12, 52 nM. The “inhibition (INH)” value (on Cytochrome P450 3A4 [3]; in data set [4]; at Cytochrome P450 3A4 [9]; at Cytochrome P450 2C9; on Cytochrome P450 2D6) was “Not Active” throughout. In addition, the solubility result in data set [5] and in data set [7] was “soluble” each time. Further, the Stability result in the data set with Liver microsome [6] and in the data set with Liver microsome [8] was “Stable” each time. In addition, in data set [11], the “Ratio IC50” value is on record as 22.

With `CCOC(=O)N1CCN(C(=O)[C@H](CCC(=O)O)NC(=O)c2cc([C@H]3C[C@@H]3COC)nc(-c3ccccc3)n2)CC1`, the IC50 was found to be 87 nM in the data set with Platelet [2] (platelet) and 15 nM at P2Y purinoceptor 12. Moreover, in [12], the fraction unbound is 0.034. In data set [11], the “Ratio IC50” value was 5.8.

With `CCOC(=O)N1CCN(C(=O)[C@H](CCC(=O)O)NC(=O)c2cc(NS(=O)(=O)CC)nc(-c3ccccc3)n2)CC1`, the results for the Activity with Platelet [1] and in the data set with Platelet [10] were over 60% and over 30%, respectively. In addition, the “inhibition (INH)” value (on Cytochrome P450 3A4 [3]; in data set [4]; on Cytochrome P450 3A4 [9]; on Cytochrome P450 2C9; at Cytochrome P450 2D6) was “Not Active” throughout. In addition, the solubility entry in [5] and in data set [7] was “soluble” throughout. The Stability result in the data set on Liver microsome [6] and with Liver microsome [8] was “Stable” each time. For the same compound, the IC50 on P2Y purinoceptor 12 was 142 nM.

Take `CCOC(=O)N1CCN(C(=O)[C@H](CCC(=O)O)NC(=O)c2cc(NC(=O)c3ccccc3)nc(-c3ccccc3)n2)CC1`: the Activity was over 60% with Platelet [1] and over 30% with Platelet [10]. For the same compound, the “inhibition (INH)” value (on Cytochrome P450 3A4 [3]; in data set [4]; on Cytochrome P450 3A4 [9]; at Cytochrome P450 2C9; on Cytochrome P450 2D6) was “Not Active” throughout. Further, the solubility result in [5] and in [7] was “soluble” each time. In addition, the Stability entry in the data set with Liver microsome [6] and with Liver microsome [8] was “Stable” throughout. Besides, the IC50 at P2Y purinoceptor 12 amounted to 178 nM.

Turning to `CCOC(=O)N1CCN(C(=O)[C@H](CCC(=O)O)NC(=O)c2cc(NCc3ccccc3)nc(-c3ccccc3)n2)CC1`, the Activity was over 60% with Platelet [1] and over 30% in the data set with Platelet [10]. Also, the “inhibition (INH)” value (at Cytochrome P450 3A4 [3]; in data set [4]; at Cytochrome P450 3A4 [9]; at Cytochrome P450 2C9; on Cytochrome P450 2D6) was “Not Active” each time. Also, the solubility result in data set [5] and in [7] was “soluble” in each case. Moreover, the Stability result with Liver microsome [6] and in the data set with Liver microsome [8] was “Stable” in each case. For the same compound, on P2Y purinoceptor 12, the IC50 stood at 122 nM.

In the case of `CCOC(=O)N1CCN(C(=O)[C@H](CCC(=O)O)NC(=O)c2cc(C3CC3)nc(-c3ccccc3)n2)CC1`, the IC50 was 3230 nM in the data set with Platelet [2] (Homo sapiens, Platelet, Plasma) and 59.5 nM on P2Y purinoceptor 12. Besides, in data set [12], the fraction unbound is 0.003. In addition, the “inhibition (INH)” value (at Cytochrome P450 3A4 [3]; in data set [4]; on Cytochrome P450 3A4 [9]; at Cytochrome P450 2C9; on Cytochrome P450 2D6) was “Not Active” each time. Further, the solubility entry in [5] and in data set [7] was “soluble” throughout. Further, the Stability result in the data set with Liver microsome [6] and in the data set with Liver microsome [8] was “Stable” throughout. Also, in data set [11], the “Ratio IC50” value was found to be 54.

As for `CCOC(=O)N1CCN(C(=O)[C@H](CCC(=O)O)NC(=O)c2cc(Nc3ccccc3)nc(-c3ccccc3)n2)CC1`, the Activity with Platelet [1] is listed as over 60%; in the data set on Platelet [10] it was over 30%. Further, the “inhibition (INH)” value (on Cytochrome P450 3A4 [3]; in [4]; on Cytochrome P450 3A4 [9]; at Cytochrome P450 2C9; at Cytochrome P450 2D6) was “Not Active” each time. The solubility entry in [5] and in data set [7] was “soluble” in each case. Besides, the Stability entry in the data set on Liver microsome [6] and in the data set on Liver microsome [8] was “Stable” each time. Further, the IC50 at P2Y purinoceptor 12 is 177 nM.

Take `CCCNc1cc(C(=O)N[C@@H](CCC(=O)O)C(=O)N2CCN(C(=O)OCC)CC2)nc(-c2ccccc2)n1`: the IC50 in the data set with Platelet [2] (Homo sapiens, Platelet, Plasma) amounted to 3820 nM; at P2Y purinoceptor 12, 162 nM. For the same compound, the fraction unbound in data set [12] is 0.015. Moreover, the “inhibition (INH)” value (at Cytochrome P450 3A4 [3]; in data set [4]; at Cytochrome P450 3A4 [9]; on Cytochrome P450 2C9; on Cytochrome P450 2D6) was “Not Active” in each case. The solubility entry in [5] and in data set [7] was “soluble” throughout. The Stability entry in the data set on Liver microsome [6] and in the data set with Liver microsome [8] was “Stable” in each case. Further, the “Ratio IC50” value in [11] is 24.
